Values joined by “and” are separate entries in the source; they are usually repeats but may differ in a detail not shown here. Equal entries are not always repeated.
Test system: Fibroblast
Assay: Multiplex assay against human fibroblast
Format: toxicity, cell-based
Settings: number of replicates 2
Method in brief: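 At seeding, live cells were stained with Hoechst33342, BioTracker Green Microtubule Cytoskeleton Dye, MitoTracker Red and Annexin V Alexa Fluor 680. After compound addition they were imaged on a CQ1 microscope at 37°C and 5% CO2, and CellPathfinder machine-learning gating sorted them into Hoechst high-intensity objects or normal cells, with normal cells further split into healthy, pyknosed or fragmented nuclei and pyknosed cells into mitotic or apoptotic. Tubulin, mitochondrial-mass and membrane-permeability phenotypes are given as per cents of cells with healthy nuclei.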

[1] = 12 h, 1 µM, compound concentration 1 uM
[2] = 12 h, 10 µM, compound concentration 10 uM
[3] = 24 h, 1 µM, compound concentration 1 uM
[4] = 24 h, 10 µM, compound concentration 10 uM
[5] = 48 h, 1 µM, compound concentration 1 uM
[6] = 48 h, 10 µM, compound concentration 10 uM

SMILES: Cl.Clc1ccc2nsnc2c1NC1=NCCN1 [TIZANIDINE HYDROCHLORIDE]
- Population Apoptotic (%) [1]: 50% and 48%
- Population Fragmented Nuclei (%) [1]: 10%
- Population Healthy Nuclei (%) [1]: 62%
- Population Hoechst High Intensity Objects (%) [1]: 0%
- Population Membrane Permeable-Phenotype (%) [1]: 4% and 7%
- Population Mitochondria Different-Phenotype (%) [1]: 0%
- Population Mitotic Cells (%) [1]: 49% and 51%
- Population Normal (%) [1]: 100%
- Population Pyknosed Nuclei (%) [1]: 26% and 27%
- Population Tubulin-Different-Phenotype (%) [1]: 10% and 5%
- Total Cell Count [1]: 192 and 172
- Population Apoptotic (%) [2]: 36%
- Population Fragmented Nuclei (%) [2]: 16% and 15%
- Population Healthy Nuclei (%) [2]: 68% and 70%
- Population Hoechst High Intensity Objects (%) [2]: 0%
- Population Membrane Permeable-Phenotype (%) [2]: 5% and 3%
- Population Mitochondria Different-Phenotype (%) [2]: 3% and 1%
- Population Mitotic Cells (%) [2]: 63%
- Population Normal (%) [2]: 100%
- Population Pyknosed Nuclei (%) [2]: 15% and 13%
- Population Tubulin-Different-Phenotype (%) [2]: 14% and 8%
- Total Cell Count [2]: 194 and 264
- Population Apoptotic (%) [3]: 67% and 56%
- Population Fragmented Nuclei (%) [3]: 9% and 13%
- Population Healthy Nuclei (%) [3]: 60% and 57%
- Population Hoechst High Intensity Objects (%) [3]: 0%
- Population Membrane Permeable-Phenotype (%) [3]: 6%
- Population Mitochondria Different-Phenotype (%) [3]: 1% and 0%
- Population Mitotic Cells (%) [3]: 32% and 44%
- Population Normal (%) [3]: 100%
- Population Pyknosed Nuclei (%) [3]: 29% and 28%
- Population Tubulin-Different-Phenotype (%) [3]: 14% and 8%
- Total Cell Count [3]: 176 and 173
- Population Apoptotic (%) [4]: 71% and 45%
- Population Fragmented Nuclei (%) [4]: 12% and 14%
- Population Healthy Nuclei (%) [4]: 71% and 72%
- Population Hoechst High Intensity Objects (%) [4]: 0%
- Population Membrane Permeable-Phenotype (%) [4]: 6% and 4%
- Population Mitochondria Different-Phenotype (%) [4]: 3% and 1%
- Population Mitotic Cells (%) [4]: 28% and 54%
- Population Normal (%) [4]: 100% and 99%
- Population Pyknosed Nuclei (%) [4]: 15% and 12%
- Population Tubulin-Different-Phenotype (%) [4]: 12% and 8%
- Total Cell Count [4]: 182 and 271
- Population Apoptotic (%) [5]: 68% and 59%
- Population Fragmented Nuclei (%) [5]: 11% and 15%
- Population Healthy Nuclei (%) [5]: 71% and 63%
- Population Hoechst High Intensity Objects (%) [5]: 0%
- Population Membrane Permeable-Phenotype (%) [5]: 6% and 11%
- Population Mitochondria Different-Phenotype (%) [5]: 0%
- Population Mitotic Cells (%) [5]: 31% and 40%
- Population Normal (%) [5]: 100% and 99%
- Population Pyknosed Nuclei (%) [5]: 17% and 20%
- Population Tubulin-Different-Phenotype (%) [5]: 12% and 3%
- Total Cell Count [5]: 186 and 203
- Population Apoptotic (%) [6]: 72% and 60%
- Population Fragmented Nuclei (%) [6]: 13% and 12%
- Population Healthy Nuclei (%) [6]: 70% and 78%
- Population Hoechst High Intensity Objects (%) [6]: 0%
- Population Membrane Permeable-Phenotype (%) [6]: 5% and 2%
- Population Mitochondria Different-Phenotype (%) [6]: 0%
- Population Mitotic Cells (%) [6]: 27% and 39%
- Population Normal (%) [6]: 100% and 99%
- Population Pyknosed Nuclei (%) [6]: 15% and 8%
- Population Tubulin-Different-Phenotype (%) [6]: 8% and 2%
- Total Cell Count [6]: 193 and 260

SMILES: COc1ccncc1C(=O)NC(=O)Nc1ccc(-c2ccccc2)c(C(F)(F)F)c1
- Population Apoptotic (%) [1]: 43% and 32%
- Population Fragmented Nuclei (%) [1]: 7% and 12%
- Population Healthy Nuclei (%) [1]: 73% and 71%
- Population Hoechst High Intensity Objects (%) [1]: 0%
- Population Membrane Permeable-Phenotype (%) [1]: 5% and 3%
- Population Mitochondria Different-Phenotype (%) [1]: 1% and 2%
- Population Mitotic Cells (%) [1]: 56% and 67%
- Population Normal (%) [1]: 99% and 100%
- Population Pyknosed Nuclei (%) [1]: 19% and 15%
- Population Tubulin-Different-Phenotype (%) [1]: 6% and 5%
- Total Cell Count [1]: 158 and 217
- Population Apoptotic (%) [2]: 38% and 50%
- Population Fragmented Nuclei (%) [2]: 8% and 16%
- Population Healthy Nuclei (%) [2]: 69%
- Population Hoechst High Intensity Objects (%) [2]: 0%
- Population Membrane Permeable-Phenotype (%) [2]: 9% and 5%
- Population Mitochondria Different-Phenotype (%) [2]: 2%
- Population Mitotic Cells (%) [2]: 61% and 50%
- Population Normal (%) [2]: 100%
- Population Pyknosed Nuclei (%) [2]: 22% and 13%
- Population Tubulin-Different-Phenotype (%) [2]: 22% and 16%
- Total Cell Count [2]: 213 and 202
- Population Apoptotic (%) [3]: 59% and 44%
- Population Fragmented Nuclei (%) [3]: 19% and 15%
- Population Healthy Nuclei (%) [3]: 61% and 68%
- Population Hoechst High Intensity Objects (%) [3]: 0%
- Population Membrane Permeable-Phenotype (%) [3]: 4% and 6%
- Population Mitochondria Different-Phenotype (%) [3]: 1% and 2%
- Population Mitotic Cells (%) [3]: 40% and 55%
- Population Normal (%) [3]: 100%
- Population Pyknosed Nuclei (%) [3]: 19% and 16%
- Population Tubulin-Different-Phenotype (%) [3]: 12% and 10%
- Total Cell Count [3]: 189 and 219
- Population Apoptotic (%) [4]: 46% and 65%
- Population Fragmented Nuclei (%) [4]: 10% and 18%
- Population Healthy Nuclei (%) [4]: 66% and 70%
- Population Hoechst High Intensity Objects (%) [4]: 0%
- Population Membrane Permeable-Phenotype (%) [4]: 6% and 4%
- Population Mitochondria Different-Phenotype (%) [4]: 0% and 2%
- Population Mitotic Cells (%) [4]: 53% and 34%
- Population Normal (%) [4]: 100%
- Population Pyknosed Nuclei (%) [4]: 22% and 11%
- Population Tubulin-Different-Phenotype (%) [4]: 19% and 12%
- Total Cell Count [4]: 215 and 203
- Population Apoptotic (%) [5]: 75% and 63%
- Population Fragmented Nuclei (%) [5]: 13% and 16%
- Population Healthy Nuclei (%) [5]: 69% and 74%
- Population Hoechst High Intensity Objects (%) [5]: 0%
- Population Membrane Permeable-Phenotype (%) [5]: 4% and 7%
- Population Mitochondria Different-Phenotype (%) [5]: 0%
- Population Mitotic Cells (%) [5]: 25% and 36%
- Population Normal (%) [5]: 100% and 99%
- Population Pyknosed Nuclei (%) [5]: 16% and 9%
- Population Tubulin-Different-Phenotype (%) [5]: 4% and 6%
- Total Cell Count [5]: 173 and 239
- Population Apoptotic (%) [6]: 66%
- Population Fragmented Nuclei (%) [6]: 9% and 16%
- Population Healthy Nuclei (%) [6]: 79% and 77%
- Population Hoechst High Intensity Objects (%) [6]: 0%
- Population Membrane Permeable-Phenotype (%) [6]: 9% and 1%
- Population Mitochondria Different-Phenotype (%) [6]: 0% and 1%
- Population Mitotic Cells (%) [6]: 33%
- Population Normal (%) [6]: 100%
- Population Pyknosed Nuclei (%) [6]: 10% and 6%
- Population Tubulin-Different-Phenotype (%) [6]: 11% and 4%
- Total Cell Count [6]: 221 and 197

— ChEMBL document CHEMBL5303300, “EUbOPEN Chemogenomics Library - Multiplex” (2023)
